Laboratory results as given in paper PMC6745485 (Heliyon, 2019).
Where “and” joins values, the source holds several entries; their conditions need not be identical. Identical values can stand only once. Entries after “also recorded” stand apart in the source; their conditions may differ.

What was measured:
Assay type in all cases: cell-based
rat PXR [1] = target: T1, rat PXR (Rattus norvegicus, UniProt Q9R1A7); assay: Rat PXR reporter gene assay in COS-1 cells; details: for Agonistic activity REC20 PXR: concentration showing 20% of the agonistic activity of 1 μM PCN, ±SD; for PXR agonistic activity (in words): up to 30 μM
T1 sequence (Q9R1A7 1-431): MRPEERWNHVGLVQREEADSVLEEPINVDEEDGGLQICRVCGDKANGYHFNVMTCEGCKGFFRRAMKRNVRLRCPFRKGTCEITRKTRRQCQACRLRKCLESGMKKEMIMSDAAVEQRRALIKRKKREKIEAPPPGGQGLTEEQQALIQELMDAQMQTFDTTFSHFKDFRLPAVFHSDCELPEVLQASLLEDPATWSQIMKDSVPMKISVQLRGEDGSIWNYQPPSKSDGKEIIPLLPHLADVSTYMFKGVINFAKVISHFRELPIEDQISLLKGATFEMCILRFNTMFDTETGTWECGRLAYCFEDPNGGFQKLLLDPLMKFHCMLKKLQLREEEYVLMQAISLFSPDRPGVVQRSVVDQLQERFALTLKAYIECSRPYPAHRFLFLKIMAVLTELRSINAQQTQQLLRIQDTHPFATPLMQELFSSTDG
Procedure, shortened: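 COS-1 cells (1×10^4/well) co-transfected with rat PXR expression, reporter and Renilla control plasmids via jetPEI. After 24 h, test compound or 0.1% DMSO added in serum-free D-MEM for 24 h. Dual-luciferase read-out, firefly normalized to Renilla, fold vs vehicle. REC20: concentration reaching 20% of 1 μM PCN activity. Mean ± SD, ≥3 experiments in duplicate; Dunnett's test.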

rat PXR [2] = target: T1, rat PXR; details: microsomes of PB- and MC-treated rats, NADPH, vs boiled microsomes
Procedure, shortened: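 Test compound (1 μmol) incubated 30 min at 37 °C in 0.1 M K,Na-phosphate pH 7.4. Mix held an NADPH-generating system and liver microsomes (60 mg protein) from male SD rats given PB 80 mg/kg i.p. plus MC 25 mg/kg p.o. daily for 3 d. Boiled microsomes were the control. Ethyl acetate extract went into DMSO and onto transfected COS-1 cells for 24 h. Normalized firefly/Renilla fold vs vehicle; n=3, t-test.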

rat PPARα = target: T2, rat PPARα (Rattus norvegicus, UniProt P37230); assay: Rat PPARα reporter gene assay in COS-1 cells; details: for Agonistic activity REC20 PPARα: concentration showing 20% of the agonistic activity of 30 μM BZF, ±SD; for PPARα agonistic activity (in words): up to 30 μM
T2 sequence (P37230 1-468): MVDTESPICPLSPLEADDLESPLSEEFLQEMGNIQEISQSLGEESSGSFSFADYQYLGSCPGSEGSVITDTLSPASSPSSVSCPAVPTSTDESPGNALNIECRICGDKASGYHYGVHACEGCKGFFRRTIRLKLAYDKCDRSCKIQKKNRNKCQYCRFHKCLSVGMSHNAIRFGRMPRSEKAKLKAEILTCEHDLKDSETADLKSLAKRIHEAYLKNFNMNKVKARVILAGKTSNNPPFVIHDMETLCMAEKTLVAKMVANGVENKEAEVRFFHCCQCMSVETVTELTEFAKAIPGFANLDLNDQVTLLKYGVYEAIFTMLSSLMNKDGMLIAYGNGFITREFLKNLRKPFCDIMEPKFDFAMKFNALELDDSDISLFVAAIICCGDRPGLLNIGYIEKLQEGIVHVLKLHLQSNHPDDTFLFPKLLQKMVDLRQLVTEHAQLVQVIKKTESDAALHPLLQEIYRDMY

rat CAR = target: T3, rat CAR (Rattus norvegicus, UniProt Q9QUS1); assay: Rat CAR reporter gene assay in COS-1 cells; details: for Agonistic activity REC20 CAR: concentration showing 20% of the agonistic activity of 30 μM artemisinin; for Agonistic activity REC20 CAR / Inverse agonistic activity RIC20 CAR: ±SD; for Inverse agonistic activity RIC20 CAR: concentration showing 80% of the activity of the vehicle control; for CAR inverse agonistic activity (in words) / CAR agonistic activity (in words): up to 30 μM
T3 sequence (Q9QUS1 1-358): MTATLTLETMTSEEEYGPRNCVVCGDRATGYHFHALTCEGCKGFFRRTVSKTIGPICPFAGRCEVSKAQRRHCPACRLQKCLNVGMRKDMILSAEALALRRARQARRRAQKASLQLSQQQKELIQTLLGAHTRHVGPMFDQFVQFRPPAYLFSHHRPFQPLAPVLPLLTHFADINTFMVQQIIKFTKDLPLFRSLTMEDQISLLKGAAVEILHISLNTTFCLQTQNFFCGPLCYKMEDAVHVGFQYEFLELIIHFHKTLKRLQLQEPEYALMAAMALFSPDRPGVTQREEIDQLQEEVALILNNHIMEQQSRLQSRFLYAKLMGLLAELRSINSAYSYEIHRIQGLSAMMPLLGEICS

SMILES: CC(=O)[C@H]1[C@H](C#N)C[C@H]2[C@@H]3CC=C4C[C@@H](O)CC[C@]4(C)[C@H]3CC[C@@]21C [PCN, 5-Pregnen-3β-ol-20-one-16α-carbonitrile, reference compound]
- PXR luciferase activity, fold compared to DMSO-treated cells (rat PXR [1]; 1 μM): 3.2 fold
- Agonistic activity REC20 PXR (rat PXR [1]): 0.0887 ± 0.0118 µM

SMILES: CC(C)=C[C@@H]1[C@@H](C(=O)OCc2coc(Cc3ccccc3)c2)C1(C)C [bioresmethrin]
- Change of PXR activity upon incubation with rat liver microsomes (rat PXR [2]): slightly decreased
- Agonistic activity REC20 PXR (rat PXR [1]): 1.92 ± 0.724 µM
- PXR agonistic activity (in words) (rat PXR [1]): relatively weak activities
- Agonistic activity REC20 PPARα (rat PPARα): - ^c (No effect (REC20 > 30 μM))
- Agonistic activity REC20 CAR (rat CAR): - ^c (No effect (REC20 > 30 μM))
- Inverse agonistic activity RIC20 CAR (rat CAR): - ^c (No effect (REC20 > 30 μM))
- CAR inverse agonistic activity (in words) (rat CAR): showed CAR inverse agonistic activity

SMILES: CC1(C)[C@H](C(=O)O[C@H](C#N)c2cccc(Oc3ccccc3)c2)[C@@H]1C=C(Br)Br [deltamethrin]
- Change of PXR activity upon incubation with rat liver microsomes (rat PXR [2]): decreased
- Agonistic activity REC20 PXR (rat PXR [1]): 0.156 ± 0.0216 µM
- Agonistic activity REC20 PPARα (rat PPARα): - ^c (No effect (REC20 > 30 μM))

SMILES: CC1(C)[C@H](C(=O)OCc2cccc(Oc3ccccc3)c2)[C@@H]1C=C(Cl)Cl [cis-permethrin]
- Change of PXR activity upon incubation with rat liver microsomes (rat PXR [2]): decreased
- PXR activity, fold compared with the control (rat PXR [1]; concentration range 1–30 μM): about 3 fold
- Agonistic activity REC20 PXR (rat PXR [1]): 0.329 ± 0.0472 µM
- Agonistic activity REC20 PPARα (rat PPARα): - ^c (No effect (REC20 > 30 μM))
- Agonistic activity REC20 CAR (rat CAR): - ^c (No effect (REC20 > 30 μM))
- Inverse agonistic activity RIC20 CAR (rat CAR): - ^c (No effect (REC20 > 30 μM))
- CAR agonistic activity (in words) (rat CAR): showed CAR agonistic activity at higher concentrations; also recorded: weak CAR agonistic activity

SMILES: O=Cc1cccc(Oc2ccccc2)c1 [PBAld, 3-phenoxybenzaldehyde]
- Agonistic activity REC20 PXR (rat PXR [1]): - ^c (No effect (REC20 > 30 μM))
- PXR agonistic activity (in words) (rat PXR [1]): inactive
- Agonistic activity REC20 PPARα (rat PPARα): - ^c (No effect (REC20 > 30 μM))
- PPARα agonistic activity (in words) (rat PPARα): weak activity; also recorded: more active PPARα agonists than the parent compounds
- Agonistic activity REC20 CAR (rat CAR): - ^c (No effect (REC20 > 30 μM))
- Inverse agonistic activity RIC20 CAR (rat CAR): - ^c (No effect (REC20 > 30 μM))
- CAR agonistic activity (in words) (rat CAR): did not show CAR agonistic or inverse agonistic activity
- CAR inverse agonistic activity (in words) (rat CAR): did not show CAR agonistic or inverse agonistic activity

SMILES: C=CCC1=C(C)C(OC(=O)C2C(C=C(C)C)C2(C)C)CC1=O (centres unmarked) [allethrin]
- Change of PXR activity upon incubation with rat liver microsomes (rat PXR [2]): slightly decreased
- PXR activity, fold compared with the control (rat PXR [1]; 1 μM or lower): about 2 fold
- PXR activity, fold compared with the control (rat PXR [1]; concentration range 1–30 μM): about 3 fold
- Agonistic activity REC20 PXR (rat PXR [1]): 0.668 ± 0.129 µM
- Agonistic activity REC20 PPARα (rat PPARα): - ^c (No effect (REC20 > 30 μM))
- Agonistic activity REC20 CAR (rat CAR): - ^c (No effect (REC20 > 30 μM))
- Inverse agonistic activity RIC20 CAR (rat CAR): - ^c (No effect (REC20 > 30 μM))

SMILES: CC1(C)[C@H](C=C(Cl)Cl)[C@H]1C(=O)OCc1cccc(Oc2ccccc2)c1 [trans-permethrin]
- Change of PXR activity upon incubation with rat liver microsomes (rat PXR [2]): decreased
- PXR activity, fold compared with the control (rat PXR [1]; 1 μM or lower): about 2 fold
- PXR activity, fold compared with the control (rat PXR [1]; concentration range 1–30 μM): about 3 fold
- Agonistic activity REC20 PXR (rat PXR [1]): 0.674 ± 0.0526 µM
- Agonistic activity REC20 PPARα (rat PPARα): - ^c (No effect (REC20 > 30 μM))
- Agonistic activity REC20 CAR (rat CAR): 4.19 µM and 4.19 ± 3.26 µM
- Inverse agonistic activity RIC20 CAR (rat CAR): - ^c (No effect (REC20 > 30 μM))
- CAR agonistic activity (in words) (rat CAR): showed CAR agonistic activity at higher concentrations; also recorded: weak CAR agonistic activity

SMILES: O=C(O)c1cccc(Oc2ccccc2)c1 [PBAcid, 3-phenoxybenzoic acid]
- Agonistic activity REC20 PXR (rat PXR [1]): - ^c (No effect (REC20 > 30 μM))
- PXR agonistic activity (in words) (rat PXR [1]): inactive
- Agonistic activity REC20 PPARα (rat PPARα): 26.8 µM and 26.8 ± 21.3 µM
- PPARα agonistic activity (in words) (rat PPARα): dose-dependent agonistic activity; also recorded: more active PPARα agonists than the parent compounds
- Agonistic activity REC20 CAR (rat CAR): - ^c (No effect (REC20 > 30 μM))
- Inverse agonistic activity RIC20 CAR (rat CAR): - ^c (No effect (REC20 > 30 μM))
- CAR agonistic activity (in words) (rat CAR): did not show CAR agonistic or inverse agonistic activity
- CAR inverse agonistic activity (in words) (rat CAR): did not show CAR agonistic or inverse agonistic activity

SMILES: CC(C)(Oc1ccc(CCNC(=O)c2ccc(Cl)cc2)cc1)C(=O)O [BZF, bezafibrate, reference compound]
- PPARα luciferase activity, fold (rat PPARα; 30 μM): 2.4 fold
- Agonistic activity REC20 PPARα (rat PPARα): 3.68 ± 0.0944 µM

SMILES: OCc1cccc(Oc2ccccc2)c1 [PBAlc, 3-phenoxybenzyl alcohol]
- Agonistic activity REC20 PXR (rat PXR [1]): - ^c (No effect (REC20 > 30 μM))
- PXR agonistic activity (in words) (rat PXR [1]): weak PXR agonistic activity
- Agonistic activity REC20 PPARα (rat PPARα): - ^c (No effect (REC20 > 30 μM))
- Agonistic activity REC20 CAR (rat CAR): - ^c (No effect (REC20 > 30 μM))
- Inverse agonistic activity RIC20 CAR (rat CAR): - ^c (No effect (REC20 > 30 μM))
- CAR agonistic activity (in words) (rat CAR): did not show CAR agonistic or inverse agonistic activity
- CAR inverse agonistic activity (in words) (rat CAR): did not show CAR agonistic or inverse agonistic activity

SMILES: C[C@@H]1CC[C@H]2[C@@H](C)C(=O)O[C@@H]3O[C@@]4(C)CC[C@@H]1[C@]32OO4 [artemisinin, reference compound]
- CAR luciferase activity, fold (rat CAR; 30 μM): 1.9 fold
- Agonistic activity REC20 CAR (rat CAR): 2.53 ± 4.02 µM

SMILES: CC(C)=CC1C(C(=O)OCc2cccc(Oc3ccccc3)c2)C1(C)C (centres unmarked) [phenothrin]
- Change of PXR activity upon incubation with rat liver microsomes (rat PXR [2]): to the control level; also recorded: significantly decreased
- Agonistic activity REC20 PXR (rat PXR [1]): 3.89 ± 1.03 µM
- PXR agonistic activity (in words) (rat PXR [1]): relatively weak activities
- Agonistic activity REC20 PPARα (rat PPARα): - ^c (No effect (REC20 > 30 μM))
- Agonistic activity REC20 CAR (rat CAR): - ^c (No effect (REC20 > 30 μM))
- Inverse agonistic activity RIC20 CAR (rat CAR): - ^c (No effect (REC20 > 30 μM))
- CAR inverse agonistic activity (in words) (rat CAR): showed CAR inverse agonistic activity
